# In PMC10042892 (Clinical Pharmacokinetics, 2023):
# Like-named read-outs stand apart in the source and are kept apart here.
# What was measured:
# [1] = assay type: in vivo, human; details: for Exposure of metabolite higher compared with normal renal function: single 400-mg dose of ribociclib; for Increase in AUCinf compared with normal renal function / Increase in Cmax compared with normal renal function: single 400-mg dose
# [2] = cited from earlier work
# [3] = Subgroup analysis for letrozole PK by renal function; assay type: in vivo, human; details: X2107 and MONALEESA-7, no moderate RI available, data on file
# [4] = cited from earlier work; remark: listed apart in the source
# [5] = cited from earlier work; remark: listed apart in the source
# [6] = test system: plasma protein; details: cited from earlier work
# [7] = test system: patients with advanced breast cancer; assay: Patient subgroup efficacy analysis; assay type: in vivo, human; details: for PFS HR (95% CI) RIB vs PBO: Cox proportional-hazards model stratified by study; for Median PFS (95% CI): Kaplan–Meier, local investigator's assessment
# Method in brief: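 Pooled data: MONALEESA-2 (full analysis set), MONALEESA-3 (first-line patients) and MONALEESA-7 (NSAI only). Starting dose 600 mg, 3 weeks on/1 week off. Severe RI was excluded. PFS by local investigator assessment. Median PFS by Kaplan–Meier; hazard ratio from a Cox proportional-hazards model stratified by study.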
# [8] = test system: non-cancer subjects; assay: Study A2116: safety; assay type: in vivo, human; details: single 400-mg dose
# Method in brief: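 Phase I, open-label, multicenter, parallel-group, two-part study. Single oral 400-mg dose in non-cancer subjects with varying renal impairment vs matched normal-function subjects. Part I enrolled normal function, severe RI and ESRD not on dialysis.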
# [9] = test system: patients with advanced breast cancer; assay: Patient subgroup safety analysis by renal function; assay type: in vivo, human; details: for AEs leading to discontinuations / Dose modifications owing to renal toxicity / Incidence of thrombocytopenia / On-treatment deaths / QT interval prolongation events: ribociclib group
# Method in brief: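 Safety by renal function group in X2107, MONALEESA-2, MONALEESA-3 and MONALEESA-7 (NSAI only). Starting dose 600 mg, 3 weeks on/1 week off. Drug-related AEs were managed by reducing to 400 or 200 mg. Patients with severe RI were excluded from these studies.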
# [10] = cited from earlier work; remark: listed apart in the source
# [11] = pharmacokinetic data; cited from earlier work
# [12] = baseline eGFR as a continuous covariate; patients; cited from earlier work
compound,measurement,setting,value
CNC(=O)c1cc2cnc(Nc3ccc(N4CCNCC4)cn3)nc2n1C1CCCC1 [LEQ803],Exposure of metabolite higher compared with normal renal function,[1]; mild RI,32%
same,Exposure of metabolite higher compared with normal renal function,[1]; moderate RI,47%
same,Exposure of metabolite higher compared with normal renal function,[1]; severe RI,80%
same,Contribution to the pharmacological activity in vivo,[2],no clinically relevant contribution to the pharmacological activity in vivo
N#Cc1ccc(C(c2ccc(C#N)cc2)n2cncn2)cc1 [letrozole],PK between normal renal function and mild RI,[3],comparable PK
CN(C)C(=O)c1cc2cnc(Nc3ccc(N4CCNCC4)cn3)nc2n1C1CCCC1 [ribociclib],Intestinal excretion,[4],~8%
same,Renal excretion,[4],around 7%
same,"Contribution of renal clearance, share of overall elimination routes","[4]; human absorption, distribution, metabolism, and excretion study",7%
same,"Hepatic elimination, share of overall pathways",[4]; in humans,84%
same,Exposure compared with subjects with normal hepatic function,[5]; mild hepatic impairment,similar
same,Increase in exposure compared with normal hepatic function,[5]; moderate and severe HI,approximately 30%
same,Maximal increase in exposure,[5]; severe HI,1.3 fold
same,Protein binding,[6],70%
same,PFS HR (95% CI) RIB vs PBO,[7]; mild renal impairment,0.57
same,Median PFS (95% CI),[7]; mild renal impairment,24.8 months
same,PFS HR (95% CI) RIB vs PBO,[7]; moderate renal impairment,0.64
same,Median PFS (95% CI),[7]; moderate renal impairment,22.2 months
same,PFS HR (95% CI) RIB vs PBO,[7]; normal renal function,0.58
same,Median PFS (95% CI),[7]; normal renal function,23.8 months
same,Subjects with at least one AE,[8]; all cohorts,31.6%
same,Subjects with treatment-related AEs,[8]; all cohorts,15.8%
same,"Changes from baseline in hematology, chemistry, vital signs, or electrocardiograms",[8]; any of the cohorts,No clinically meaningful changes from baseline
same,Median time to the first dose reduction,"[9]; across renal function cohorts, patients with dose reductions",12.0–12.9 weeks
same,AEs of torsade de pointes,[9]; patients with ABC,No AEs of torsade de pointes were reported
same,Median time to first occurrence of QTcF value > 480 ms and an increase from baseline of >60 ms,[9]; patients with ABC,15 days
same,AEs leading to discontinuations,[9]; mild RI,16.0%
same,Dose modifications owing to renal toxicity,[9]; mild RI,2.5%
same,Incidence of thrombocytopenia,[9]; mild RI,11.0%
same,On-treatment deaths,[9]; mild RI,1.3%
same,QT interval prolongation events,[9]; mild RI,10.3%
same,AEs leading to discontinuations,[9]; moderate RI,25.4%
same,Dose modifications owing to renal toxicity,[9]; moderate RI,3.8%
same,Incidence of thrombocytopenia,[9]; moderate RI,13.8%
same,On-treatment deaths,[9]; moderate RI,5.4%
same,QT interval prolongation events,[9]; moderate RI,10.0%
same,AEs leading to discontinuations,[9]; normal function,10.1%
same,Dose modifications owing to renal toxicity,[9]; normal renal function,0.7%
same,Incidence of thrombocytopenia,[9]; normal renal function,7.0%
same,On-treatment deaths,[9]; normal renal function,1.4%
same,QT interval prolongation events,[9]; normal renal function,6.4%
same,Mean effective half-life,[10]; at 600 mg,33 to 54 h
same,Oral clearance in patients with cancer versus non-cancer subjects,[10],generally lower oral clearance
same,Dose proportionality of exposure,[10]; dose range of 50–1200 mg,slightly over-proportional increases in exposure
same,Time to maximum observed plasma drug concentration,[10]; previous PK analyses,1 to 5 h
same,Ae0-144h Geo-mean (amount excreted into the urine from time 0 to 144 h),"[1]; ESRD, N = 3, single oral dose of ribociclib at 400 mg, Part I and II",8.11 mg
same,Renal clearance as share of the apparent clearance,[1]; Study A2116,around 5%
same,Increase in AUCinf compared with normal renal function,[1]; mild RI,62%
same,Increase in Cmax compared with normal renal function,[1]; mild RI,80%
same,Increase in AUCinf compared with normal renal function,[1]; moderate RI,94%
same,Increase in Cmax compared with normal renal function,[1]; moderate RI,79%
same,Increase in AUCinf compared with normal renal function,[1]; severe RI,167%
same,Increase in Cmax compared with normal renal function,[1]; severe RI,130%
same,Drug–drug interactions with NSAIs (letrozole and anastrozole) or fulvestrant,[11],no drug–drug interactions
same,Effect of RI on PK in covariate analysis,[12],not affected by RI
